# Tests used:
# [1] = test system: Brain; assay: Ratio of drug uptake in ddY mouse brain at 1 uCi/100 uL, iv after 2 mins to drug uptake in ddY mouse brain at 1 uCi/100 uL, iv after 60 mins; type: ADME, organism-based; settings: in vivo
# In short: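 Normal female ddY mice (5 weeks) received the radiotracer iv, and brain uptake (% ID/g, n = 4) was measured by gamma counting at 2 and 60 min. The index is brain uptake at 2 min divided by brain uptake at 60 min.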
# [2] = test system: Brain; assay: Biodistribution in ddY mouse brain at 1 uCi/100 uL, iv after 2 mins by gamma counting; type: ADME, organism-based; settings: in vivo
# In short: (§1)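 Normal female ddY mice (5 weeks, about 20 g; n = 4 per group) received radiotracer iv. Organs were removed and weighed at 2–120 min and counted in a γ-counter. Percent dose per gram of wet tissue was calculated against diluted aliquots of the injected material and reported as mean ± SD.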
# [3] = test system: Brain; assay: Biodistribution in ddY mouse brain at 1 uCi/100 uL, iv after 15 mins by gamma counting; type: ADME, organism-based; settings: in vivo, 0.25 h; in short: as §1
# [4] = test system: Intestine; assay: Biodistribution in ddY mouse intestine at 1 uCi/100 uL, iv after 15 mins by gamma counting; type: ADME, organism-based; settings: in vivo, 0.25 h; in short: as §1
# [5] = test system: Brain; assay: Biodistribution in ddY mouse brain at 1 uCi/100 uL, iv after 120 mins by gamma counting; type: ADME, organism-based; settings: in vivo, 2 h; in short: as §1
# [6] = test system: Blood; assay: Biodistribution in ddY mouse blood at 1 uCi/100 uL, iv after 120 mins by gamma counting; type: ADME, organism-based; settings: in vivo, 2 h; in short: as §1
# [7] = test system: Thyroid gland; assay: Biodistribution in ddY mouse thyroid at 1 uCi/100 uL, iv after 15 mins by gamma counting; type: ADME, organism-based; settings: in vivo, 0.25 h
# [8] = test system: Kidney; assay: Biodistribution in ddY mouse kidney at 1 uCi/100 uL, iv after 2 mins by gamma counting; type: ADME, organism-based; settings: in vivo; in short: as §1
# [9] = Partition coefficient, log D of the compound; type: physicochemical; settings: octanol/water
# In short: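 Radiotracer partitioned between n-octanol and PBS: vortexed 3 min at room temperature, centrifuged 5 min at 3000 rpm. Weighed samples of the octanol (100 μL) and buffer (500 μL) layers were counted. log D is the log of the ratio of counts per gram, octanol versus PBS.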
# [10] = test system: Stomach; assay: Biodistribution in ddY mouse stomach at 1 uCi/100 uL, iv after 15 mins by gamma counting; type: ADME, organism-based; settings: in vivo, 0.25 h
# [11] = test system: Heart; assay: Biodistribution in ddY mouse heart at 1 uCi/100 uL, iv after 30 mins by gamma counting; type: ADME, organism-based; settings: in vivo, 0.5 h; in short: as §1
# [12] = test system: Brain; assay: Biodistribution in ddY mouse brain at 1 uCi/100 uL, iv after 60 mins by gamma counting; type: ADME, organism-based; settings: in vivo, 1 h; in short: as §1
# [13] = test system: Brain; assay: Biodistribution in ddY mouse brain at 1 uCi/100 uL, iv after 30 mins by gamma counting; type: ADME, organism-based; settings: in vivo, 0.5 h; in short: as §1
# [14] = test system: Heart; assay: Biodistribution in ddY mouse heart at 1 uCi/100 uL, iv after 2 mins by gamma counting; type: ADME, organism-based; settings: in vivo; in short: as §1
# [15] = test system: Heart; assay: Biodistribution in ddY mouse heart at 1 uCi/100 uL, iv after 15 mins by gamma counting; type: ADME, organism-based; settings: in vivo, 0.25 h; in short: as §1
# [16] = test system: Kidney; assay: Biodistribution in ddY mouse kidney at 1 uCi/100 uL, iv after 60 mins by gamma counting; type: ADME, organism-based; settings: in vivo, 1 h
# [17] = test system: Intestine; assay: Biodistribution in ddY mouse intestine at 1 uCi/100 uL, iv after 120 mins by gamma counting; type: ADME, organism-based; settings: in vivo, 2 h; in short: as §1
# [18] = test system: Kidney; assay: Biodistribution in ddY mouse kidney at 1 uCi/100 uL, iv after 15 mins by gamma counting; type: ADME, organism-based; settings: in vivo, 0.25 h; in short: as §1
# [19] = test system: Intestine; assay: Biodistribution in ddY mouse intestine at 1 uCi/100 uL, iv after 2 mins by gamma counting; type: ADME, organism-based; settings: in vivo; in short: as §1
# [20] = test system: Heart; assay: Biodistribution in ddY mouse heart at 1 uCi/100 uL, iv after 60 mins by gamma counting; type: ADME, organism-based; settings: in vivo, 1 h; in short: as §1
# [21] = test system: Liver; assay: Biodistribution in ddY mouse liver at 1 uCi/100 uL, iv after 120 mins by gamma counting; type: ADME, organism-based; settings: in vivo, 2 h
# [22] = test system: Liver; assay: Biodistribution in ddY mouse liver at 1 uCi/100 uL, iv after 30 mins by gamma counting; type: ADME, organism-based; settings: in vivo, 0.5 h
# [23] = test system: Thyroid gland; assay: Biodistribution in ddY mouse thyroid at 1 uCi/100 uL, iv after 120 mins by gamma counting; type: ADME, organism-based; settings: in vivo, 2 h
# [24] = test system: Heart; assay: Biodistribution in ddY mouse heart at 1 uCi/100 uL, iv after 120 mins by gamma counting; type: ADME, organism-based; settings: in vivo, 2 h; in short: as §1
# [25] = test system: Liver; assay: Biodistribution in ddY mouse liver at 1 uCi/100 uL, iv after 15 mins by gamma counting; type: ADME, organism-based; settings: in vivo, 0.25 h
# [26] = test system: Spleen; assay: Biodistribution in ddY mouse spleen at 1 uCi/100 uL, iv after 60 mins by gamma counting; type: ADME, organism-based; settings: in vivo, 1 h
# [27] = test system: Blood; assay: Biodistribution in ddY mouse blood at 1 uCi/100 uL, iv after 15 mins by gamma counting; type: ADME, organism-based; settings: in vivo, 0.25 h; in short: as §1
# [28] = test system: Spleen; assay: Biodistribution in ddY mouse spleen at 1 uCi/100 uL, iv after 15 mins by gamma counting; type: ADME, organism-based; settings: in vivo, 0.25 h
# [29] = test system: Spleen; assay: Biodistribution in ddY mouse spleen at 1 uCi/100 uL, iv after 2 mins by gamma counting; type: ADME, organism-based; settings: in vivo
# [30] = test system: Thyroid gland; assay: Biodistribution in ddY mouse thyroid at 1 uCi/100 uL, iv after 60 mins by gamma counting; type: ADME, organism-based; settings: in vivo, 1 h
# [31] = test system: Lung; assay: Biodistribution in ddY mouse lung at 1 uCi/100 uL, iv after 2 mins by gamma counting; type: ADME, organism-based; settings: in vivo
# [32] = test system: Stomach; assay: Biodistribution in ddY mouse stomach at 1 uCi/100 uL, iv after 2 mins by gamma counting; type: ADME, organism-based; settings: in vivo
# [33] = test system: Stomach; assay: Biodistribution in ddY mouse stomach at 1 uCi/100 uL, iv after 30 mins by gamma counting; type: ADME, organism-based; settings: in vivo, 0.5 h
# [34] = test system: Lung; assay: Biodistribution in ddY mouse lung at 1 uCi/100 uL, iv after 30 mins by gamma counting; type: ADME, organism-based; settings: in vivo, 0.5 h
# [35] = test system: Blood; assay: Biodistribution in ddY mouse blood at 1 uCi/100 uL, iv after 30 mins by gamma counting; type: ADME, organism-based; settings: in vivo, 0.5 h; in short: as §1
# [36] = test system: Intestine; assay: Biodistribution in ddY mouse intestine at 1 uCi/100 uL, iv after 30 mins by gamma counting; type: ADME, organism-based; settings: in vivo, 0.5 h; in short: as §1
# [37] = test system: Liver; assay: Biodistribution in ddY mouse liver at 1 uCi/100 uL, iv after 60 mins by gamma counting; type: ADME, organism-based; settings: in vivo, 1 h
# [38] = test system: Liver; assay: Biodistribution in ddY mouse liver at 1 uCi/100 uL, iv after 2 mins by gamma counting; type: ADME, organism-based; settings: in vivo
# [39] = test system: Stomach; assay: Biodistribution in ddY mouse stomach at 1 uCi/100 uL, iv after 120 mins by gamma counting; type: ADME, organism-based; settings: in vivo, 2 h
# [40] = test system: Thyroid gland; assay: Biodistribution in ddY mouse thyroid at 1 uCi/100 uL, iv after 30 mins by gamma counting; type: ADME, organism-based; settings: in vivo, 0.5 h
# [41] = test system: Lung; assay: Biodistribution in ddY mouse lung at 1 uCi/100 uL, iv after 120 mins by gamma counting; type: ADME, organism-based; settings: in vivo, 2 h
# [42] = test system: Spleen; assay: Biodistribution in ddY mouse spleen at 1 uCi/100 uL, iv after 30 mins by gamma counting; type: ADME, organism-based; settings: in vivo, 0.5 h
# [43] = test system: Blood; assay: Biodistribution in ddY mouse blood at 1 uCi/100 uL, iv after 60 mins by gamma counting; type: ADME, organism-based; settings: in vivo, 1 h; in short: as §1
# [44] = test system: Stomach; assay: Biodistribution in ddY mouse stomach at 1 uCi/100 uL, iv after 60 mins by gamma counting; type: ADME, organism-based; settings: in vivo, 1 h
# [45] = test system: Thyroid gland; assay: Biodistribution in ddY mouse thyroid at 1 uCi/100 uL, iv after 2 mins by gamma counting; type: ADME, organism-based; settings: in vivo
# [46] = test system: Blood; assay: Biodistribution in ddY mouse blood at 1 uCi/100 uL, iv after 2 mins by gamma counting; type: ADME, organism-based; settings: in vivo; in short: as §1
# [47] = test system: Kidney; assay: Biodistribution in ddY mouse kidney at 1 uCi/100 uL, iv after 120 mins by gamma counting; type: ADME, organism-based; settings: in vivo, 2 h; in short: as §1
# [48] = test system: Lung; assay: Biodistribution in ddY mouse lung at 1 uCi/100 uL, iv after 60 mins by gamma counting; type: ADME, organism-based; settings: in vivo, 1 h
# [49] = test system: Kidney; assay: Biodistribution in ddY mouse kidney at 1 uCi/100 uL, iv after 30 mins by gamma counting; type: ADME, organism-based; settings: in vivo, 0.5 h
# [50] = test system: Lung; assay: Biodistribution in ddY mouse lung at 1 uCi/100 uL, iv after 15 mins by gamma counting; type: ADME, organism-based; settings: in vivo, 0.25 h
# [51] = test system: Spleen; assay: Biodistribution in ddY mouse spleen at 1 uCi/100 uL, iv after 120 mins by gamma counting; type: ADME, organism-based; settings: in vivo, 2 h
# [52] = test system: Intestine; assay: Biodistribution in ddY mouse intestine at 1 uCi/100 uL, iv after 60 mins by gamma counting; type: ADME, organism-based; settings: in vivo, 1 h; in short: as §1
smiles,measurement,setting,value
Nc1ccc(/C=C/C(=O)/C=C/c2ccc([125I])cc2)cc1,Ratio,[1],8.44
same,Drug uptake,[2],4.56 % ID/g
same,Drug uptake,[3],2.37 % ID/g
same,Drug uptake,[4],6.9 % ID/g
same,Drug uptake,[5],0.4 % ID/g
same,Drug uptake,[6],2.52 % ID/g
same,Drug uptake,[7],8.39 % ID/g
same,Drug uptake,[8],11.2 % ID/g
same,logD,[9],3.26
same,Drug uptake,[10],3.1 % ID/organ
same,Drug uptake,[11],2.01 % ID/g
same,Drug uptake,[12],0.54 % ID/g
same,Drug uptake,[13],1.36 % ID/g
same,Drug uptake,[14],7.06 % ID/g
same,Drug uptake,[15],3.45 % ID/g
same,Drug uptake,[16],9 % ID/g
same,Drug uptake,[17],25.7 % ID/g
same,Drug uptake,[18],22.81 % ID/g
same,Drug uptake,[19],2.27 % ID/g
same,Drug uptake,[20],0.83 % ID/g
same,Drug uptake,[21],17.57 % ID/g
same,Drug uptake,[22],24.17 % ID/g
same,Drug uptake,[23],21.98 % ID/g
same,Drug uptake,[24],1.11 % ID/g
same,Drug uptake,[25],29.08 % ID/g
same,Drug uptake,[26],0.8 % ID/g
same,Drug uptake,[27],4.93 % ID/g
same,Drug uptake,[28],2.02 % ID/g
same,Drug uptake,[29],2.8 % ID/g
same,Drug uptake,[30],14.14 % ID/g
same,Drug uptake,[31],9.25 % ID/g
same,Drug uptake,[32],1.37 % ID/organ
same,Drug uptake,[33],3.12 % ID/organ
same,Drug uptake,[34],4.81 % ID/g
same,Drug uptake,[35],4.12 % ID/g
same,Drug uptake,[36],10.85 % ID/g
same,Drug uptake,[37],16.43 % ID/g
same,Drug uptake,[38],16.98 % ID/g
same,Drug uptake,[39],3.07 % ID/organ
same,Drug uptake,[40],11.49 % ID/g
same,Drug uptake,[41],2.82 % ID/g
same,Drug uptake,[42],1.79 % ID/g
same,Drug uptake,[43],1.72 % ID/g
same,Drug uptake,[44],2.12 % ID/organ
same,Drug uptake,[45],8.64 % ID/g
same,Drug uptake,[46],3.89 % ID/g
same,Drug uptake,[47],9.52 % ID/g
same,Drug uptake,[48],2.43 % ID/g
same,Drug uptake,[49],16.31 % ID/g
same,Drug uptake,[50],6.06 % ID/g
same,Drug uptake,[51],1.13 % ID/g
same,Drug uptake,[52],25.97 % ID/g

# Source: ChEMBL document CHEMBL1765020, “Synthesis and structure-affinity relationships of novel dibenzylideneacetone derivatives as probes for β-amyloid plaques” (J Med Chem, 2011)
